Results pooled from the literature.
Each line is one published result; the experiments were not run side by side.
Target: Fibroblast growth factor receptor 1 (FGFR1, Homo sapiens, UniProt P11362)

CS(=O)(=O)NCC[C@H](NC(=O)c1cncc2c1cnn2-c1ccc(F)cc1)c1ccnc(S(C)(=O)=O)c1  remaining binding (cell-free assay, competition with immobilised ligand; 1 µM): 87%
COc1cnc(Nc2cccc(S(N)(=O)=O)c2)nc1N1CCN(c2ccccc2)CC1  remaining binding (binding, competition with immobilised ligand; 1 µM): 100%
C[C@@H](c1ccc(-n2cnc3c(N)ncnc32)cc1)N1CCc2nn(C)c(Cc3ccccc3)c2C1=O  remaining binding (binding, competition with immobilised ligand; 0.1 µM): 94%
CCN1CCN(Cc2ccc(C(=O)Nc3ccc(C)c(Oc4ccc5c(c4)CC(=O)N5)c3)cc2C(F)(F)F)CC1  remaining binding (binding, competition with immobilised ligand; 1 µM): 78%
N[C@@H]1CCN(c2nccc(-c3cnn4ncccc34)n2)C1  remaining binding (binding; 1 µM): 96%
CO[C@H]1CC[C@H](CNc2ccc(S(=O)(=O)NC(=O)c3ccc(N4CCN(CC5=C(c6ccc(Cl)cc6)CC(C)(C)CC5)CC4)cc3Oc3cnc4[nH]ccc4c3)cc2[N+](=O)[O-])CC1  remaining binding (cell-free assay, competition with immobilised ligand; 1 µM): 68%
CNC(=O)[C@@H]1CC[C@@H](n2c(-c3ccc4cnccc4c3)nc3ccc(C(=O)NCc4cccc(C(N)=O)c4)cc32)C1  remaining binding (binding, competition with immobilised ligand; 1 µM): 90%
CN(C)c1nccc(-c2cnn3ncccc23)n1  remaining binding (binding; 1 µM): 100%
Cc1nc(C2CCN(C(=O)c3ccc(OC(F)(F)F)cc3N)CC2)c2ncc(N3CCN(C)CC3)cc2n1  remaining binding (cell-free assay, competition with immobilised ligand; 1 µM): 100%
O=C(NCCCN1CCOCC1)c1ccc(Nc2ncc(Cl)c(-c3ccc(Cl)s3)n2)cc1  remaining binding (binding, competition with immobilised ligand; 1 µM): 27%
CN(CCCC(F)(F)F)c1nccc(-c2cnn3ncccc23)n1  remaining binding (binding; 1 µM): 46%
O=C(O)c1cc(-c2ccc(C3CCNCC3)cc2)c2ccc(-c3ccc(C(F)(F)F)cc3)cc2c1  remaining binding (cell-free assay, competition with immobilised ligand; 1 µM): 100%
O=C(c1ccc(Nc2nccc(-c3cc4ccccc4s3)n2)cc1)N1CCC(N2CCCC2)CC1  remaining binding (binding, competition with immobilised ligand; 1 µM): 88%
c1cncc(-c2cccc(Nc3nccc(NC4CCCCC4)n3)c2)c1  remaining binding (binding, competition with immobilised ligand; 10 µM): 14%
C=CC(=O)N1CCC(C(=O)NCC(=O)N2CCN(c3nc(-c4cnc(N)nc4C(F)F)nc(N4CCOCC4)n3)CC2)CC1  remaining binding (binding, competition with immobilised ligand; 1 µM): 100%
CN(C)C(=O)Cn1cc(-c2nc([C@@](C)(c3ccc(-c4cnc(N)nc4)cc3)C3CC3)no2)cn1  remaining binding (cell-free assay, competition with immobilised ligand; 1 µM): 95%
C[C@@H]1CCN(c2nccc(-c3cnn4ncccc34)n2)C1  remaining binding (binding; 1 µM): 100%
O=C(Nc1c[nH]nc1C(=O)NC1CCNCC1)c1cc(F)cc(F)c1  remaining binding (binding, competition with immobilised ligand; 1 µM): 100%
Cc1cnn2ncc(-c3ccnc(N(C)C)n3)c2c1  remaining binding (binding; 1 µM): 100%
O=C(c1ccc(Nc2ncc(Cl)c(-c3ccc(Cl)s3)n2)cc1)N1CCC(N2CCCC2)CC1  remaining binding (binding, competition with immobilised ligand; 1 µM): 12%
C[C@@H]1CN(c2cc(-c3nn(C)c4ccc(OC5(C)CC5)cc34)ncn2)C[C@H](C)O1  remaining binding (cell-free assay, competition with immobilised ligand; 1 µM): 100%
F[C@@H]1CCN(c2nccc(-c3cnn4ncccc34)n2)C1  remaining binding (binding; 1 µM): 87%
